Experimental data as given in ChEMBL document CHEMBL1154325, “Cytotoxic clerodane diterpenoids from Casearia obliqua” (J Nat Prod, 2009).

Assays:
HCT-8 = assay: Cytotoxic activity against human HCT8 cells after 69 hrs by MTT assay; assay type: functional, cell-based; details: HCT-8, 69 h
In short: (§1)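 Cells were grown in RPMI 1640 with 10% FBS, 2 mM glutamine, penicillin and streptomycin at 37 °C under 5% CO2, then plated. After 24 h, compounds in DMSO were added at 0.39-25 µg/mL, with doxorubicin at 0.01-0.58 µg/mL as positive control. After 69 h, MTT at 0.5 mg/mL was added for 3 h. Formazan was dissolved in DMSO and read at 595 nm. IC50 came from nonlinear regression.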

SF-295 = assay: Cytotoxic activity against human SF295 cells after 69 hrs by MTT assay; assay type: functional, cell-based; details: SF-295, 69 h; in short: as §1
[1] = test system: MDA-MB-435 (Homo sapiens); assay: Cytotoxic activity against human MDA-MB-435 cells after 69 hrs by MTT assay; details: MDA-MB-435, 69 h
HL-60 = assay: Cytotoxic activity against human HL60 cells after 69 hrs by MTT assay; assay type: functional, cell-based; details: HL-60, 69 h; in short: as §1

## COc1cccc2c1C(=O)c1c(O)c3c(c(O)c1C2=O)C[C@@](O)(C(=O)CO)C[C@@H]3O[C@H]1C[C@H](N)[C@H](O)[C@H](C)O1 [DOXORUBICIN]
HCT-8
  IC50: 1.5 µM
SF-295
  IC50: 0.75 µM
[1]
  IC50: 0.12 µM
HL-60
  IC50: 0.07 µM

## C=C/C(C)=C/C[C@]1(C)[C@H]2C[C@H](O)C=C3[C@H](OC(C)=O)O[C@@H](OC(C)=O)[C@@]32[C@H](OC(=O)/C=C/c2ccccc2)C[C@@H]1C
HCT-8
  IC50: > 5 µM
SF-295
  IC50: > 5 µM
[1]
  IC50: > 5 µM
HL-60
  IC50: > 5 µM

## C=C/C(C)=C/C[C@]1(C)[C@H]2C[C@@H](OC(C)=O)C=C3[C@H](OC(C)=O)O[C@@H](OC(C)=O)[C@@]32[C@H](OC(=O)c2ccc(O)cc2)C[C@@H]1C [CASEOBLIQUIN A]
HCT-8
  IC50: > 5 µM
SF-295
  IC50: > 5 µM
[1]
  IC50: > 5 µM
HL-60
  IC50: > 5 µM
